Test results reported in PMC8650835 (International Journal of Nanomedicine, 2021).
Values after ≈ are worked out from the molar mass of the structure shown.

Assays:
[1] = In vivo safety: body weight, H&E histology, blood biochemistry; set-up: species or system BALB/c nude mice; conditions: 10 mg·kg^−1 i.v.
Summary of the method: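 MCF-7 xenografts in BALB/c nude mice: 1×10^6 cells s.c. (alar region), randomised at 100–200 mm3 (n = 6/group). Untreated normal group also included. Body weight recorded every 2 days for 16 days. Day 16: serum ALT, AST, BUN, CRE measured; organs formalin-fixed, paraffin-embedded and H&E-stained.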

[2] = Aqueous solubility in PBS; type: physicochemical; conditions: pH = 7.4
[3] = in PBS; cited from earlier work
[4] = free CPT; cited from earlier work

| Compound | body weights compared to PBS ([1]; MCF-7 tumor-bearing nude mice, p < 0.05) | creatinine (CRE) level compared with the normal group ([1]; day 16, p < 0.001, n = 6) | blood urea nitrogen (BUN) level compared with the normal group ([1]; day 16, p < 0.05, n = 6) | H&E staining of kidney ([1]; characteristic of acute kidney injury) | aqueous solubility [2] [µg/mL] | CPT lactone form remained at equilibrium [3] [%] | half-life of lactone ring hydrolysis [3] [min] | blood circulation half-life (t1/2) [4] [min] |
| --- | --- | --- | --- | --- | --- | --- | --- | --- |
| CCc1c2c(nc3ccc(OC(=O)N4CCC(N5CCCCC5)CC4)cc13)-c1cc3c(c(=O)n1C2)COC(=O)[C@]3(O)CC [IR, irinotecan] | reduced observably | increased obviously | increased obviously | obvious interstitial inflammatory cell infiltration |  |  |  |  |
| CC[C@@]1(O)C(=O)OCc2c1cc1n(c2=O)Cc2cc3ccccc3nc2-1 [CPT, camptothecin] |  |  |  |  | 3 (≈ 8.61 µM) | 17 | 24 | 9.9 ± 8.04 |
